Data: ChEMBL document CHEMBL1949521, “Discovery of CC-930, an orally active anti-fibrotic JNK inhibitor” (Bioorg Med Chem Lett, 2012)
Values after ≈ are worked out from the molar mass of the structure shown. Active and inactive are the calls of the source. The calls are words filed in the database; no cut-off is given here.

What was measured:
[1] = Oral bioavailability in rat; type: ADME, organism-based; settings: in vivo
[2] = molecular target: c-Jun N-terminal kinase, JNK (Homo sapiens, UniProt P45983+P53779+P45984); assay: Inhibition of JNK-mediated GST tagged c-Jun phosphorylation in human Jurkat T cells compound treated for 30 mins prior anisomycin stimulation measured after 40 mins by fluorescence spectrophotometry; type: cell-based
[3] = AUC in rat at 10 mg/kg, po; type: ADME, organism-based; parameters: dose 10 mg/kg, route oral; settings: plasma
Procedure, shortened: (§1)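 Oral dose of 10 mg/kg given as a suspension in aqueous 0.5% CMC/0.25% Tween 80. Plasma AUC, Cmax and Tmax were taken from the oral arm. Bioavailability was derived against the intravenous arm in the same species.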

[4] = molecular target: Mitogen-activated protein kinase 14 (Homo sapiens, UniProt Q16539); assay: Inhibition of p38alpha using myelin basic protein as substrate preincubated for 15 mins prior ATP addition measured after 60 mins by scintillation counting
Mitogen-activated protein kinase 14, sequence (Q16539 whole entry): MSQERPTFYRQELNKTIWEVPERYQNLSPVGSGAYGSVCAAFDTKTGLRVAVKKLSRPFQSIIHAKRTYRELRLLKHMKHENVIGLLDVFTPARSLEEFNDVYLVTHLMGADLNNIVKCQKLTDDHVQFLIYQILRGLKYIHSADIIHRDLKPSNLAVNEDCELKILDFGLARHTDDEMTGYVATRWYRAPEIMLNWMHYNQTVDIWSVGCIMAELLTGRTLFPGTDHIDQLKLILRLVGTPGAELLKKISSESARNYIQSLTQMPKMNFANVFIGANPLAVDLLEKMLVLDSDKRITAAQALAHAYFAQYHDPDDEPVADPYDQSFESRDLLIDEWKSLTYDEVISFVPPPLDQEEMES

[5] = molecular target: Mitogen-activated protein kinase 8 (Homo sapiens, UniProt P45983); assay: Inhibition of hexa-His-tagged JNK1 expressed in baculoviral system using GST-tagged c-Jun as substrate preincubated for 15 mins prior ATP addition measured after 60 mins by scintillation counting
Mitogen-activated protein kinase 8, sequence (P45983 whole entry): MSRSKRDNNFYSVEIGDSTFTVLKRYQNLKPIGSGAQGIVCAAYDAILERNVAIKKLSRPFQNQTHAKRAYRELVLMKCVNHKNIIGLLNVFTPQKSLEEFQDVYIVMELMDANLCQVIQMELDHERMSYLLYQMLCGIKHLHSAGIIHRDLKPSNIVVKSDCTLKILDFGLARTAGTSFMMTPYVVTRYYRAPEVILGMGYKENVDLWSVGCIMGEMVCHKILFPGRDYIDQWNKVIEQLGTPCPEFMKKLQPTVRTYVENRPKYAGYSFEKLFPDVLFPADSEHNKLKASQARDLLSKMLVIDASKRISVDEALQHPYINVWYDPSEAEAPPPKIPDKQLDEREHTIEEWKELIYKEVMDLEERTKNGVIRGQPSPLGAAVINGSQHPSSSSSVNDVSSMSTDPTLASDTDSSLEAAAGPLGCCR

[6] = Clearance in rat at 2 mg/kg, iv; type: ADME, organism-based; parameters: dose 2 mg/kg, route intravenous; settings: in vivo
Procedure, shortened: (§2)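 Rats dosed intravenously at 2 mg/kg in a solution of 5% DMA and 30% PEG 400.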

[7] = system: Rattus norvegicus; assay: Antiinflammatory activity in CD rat assessed as inhibition of LPS-stimulated TNFalpha production at 30 mg/kg, po administered 1 hr prior LPS challenge measured after 90 mins by ELISA; type: functional
Procedure, shortened: (§3)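 Acute PK-PD model in rats: compound given by oral gavage at 10 or 30 mg/kg, then lipopolysaccharide injected, and plasma TNF-alpha release measured.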

[8] = AUC in po dosed rat; type: ADME, organism-based; settings: plasma
[9] = AUC in rat at 2 mg/kg, iv; type: ADME, organism-based; parameters: dose 2 mg/kg, route intravenous; settings: plasma; procedure, shortened: as §2
[10] = Clearance in cynomolgus monkey at 1 mg/kg, iv; type: ADME, organism-based, Macaca fascicularis; parameters: dose 1 mg/kg, route intravenous; settings: in vivo
Procedure, shortened: (§4)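 Intravenous dose of 1 mg/kg given to monkeys in a solution of 5% DMA and 95% isotonic citrate buffer (50 mM, pH 5.0).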

[11] = Mean residence time in dog at 1 mg/kg, iv; type: ADME, organism-based, Canis lupus familiaris; parameters: dose 1 mg/kg, route intravenous; settings: in vivo
[12] = Dissociation constant, pKa of the compound; type: physicochemical
[13] = Cmax in cynomolgus monkey at 10 mg/kg, po; type: ADME, organism-based, Macaca fascicularis; parameters: dose 10 mg/kg, route oral; settings: in vivo; procedure, shortened: as §1
[14] = system: Rattus norvegicus; assay: Toxicity in rat assessed as adverse effects at 90 mg/kg, po qd for 4 days; type: organism-based; parameters: dose 90 mg/kg, route oral; settings: in vivo, 96 h
Procedure, shortened: (§5)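 Male rats dosed once daily for 4 days by oral gavage with suspensions in aqueous CMC at 30, 90 and 300 mg/kg. Adverse observations were recorded and histology examined.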

[15] = molecular target: Mitogen-activated protein kinase 3 (Homo sapiens, UniProt P27361); assay: Inhibition of ERK1
Mitogen-activated protein kinase 3, sequence (P27361 whole entry): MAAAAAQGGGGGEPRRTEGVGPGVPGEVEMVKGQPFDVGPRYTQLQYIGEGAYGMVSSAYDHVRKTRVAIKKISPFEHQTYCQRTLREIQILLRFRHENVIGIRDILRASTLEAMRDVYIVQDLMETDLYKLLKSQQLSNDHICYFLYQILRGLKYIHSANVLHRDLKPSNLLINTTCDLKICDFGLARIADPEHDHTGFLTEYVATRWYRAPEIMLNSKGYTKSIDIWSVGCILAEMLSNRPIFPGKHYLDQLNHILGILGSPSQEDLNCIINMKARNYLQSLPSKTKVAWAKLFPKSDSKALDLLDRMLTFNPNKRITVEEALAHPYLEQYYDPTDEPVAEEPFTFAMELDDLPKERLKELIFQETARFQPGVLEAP

[16] = system: Mus musculus; assay: Antifibrotic activity in bleomycin-induced C57B1/6 mouse model assessed as inhibition of white blood cells in bronchoalveolar lavage at 25 to 150 mg/kg, po bid administered 2 hrs prior bleomycin induction for 13 days; type: functional, organism-based; settings: Lung
Procedure, shortened: (§6)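 Mice received oral doses prophylactically at 25, 50, 100 and 150 mg/kg before bleomycin instillation, then twice daily for 13 days. White blood cells, monocytes and lymphocytes were counted in bronchoalveolar lavage, and lung fibrosis was scored, each against a vehicle control.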

[17] = system: Salmonella typhimurium; assay: Mutagenic activity in Salmonella Typhimurium by Ames test; type: toxicity, organism-based; settings: salmonella enterica subsp. enterica serovar typhimurium
[18] = AUC in cynomolgus monkey at 1 mg/kg, iv; type: ADME, organism-based, Macaca fascicularis; parameters: dose 1 mg/kg, route intravenous; settings: plasma; procedure, shortened: as §4
[19] = Mean residence time in cynomolgus monkey at 1 mg/kg, iv; type: ADME, organism-based, Macaca fascicularis; parameters: dose 1 mg/kg, route intravenous; settings: in vivo; procedure, shortened: as §4
[20] = Volume of distribution at steady state in rat at 2 mg/kg, iv; type: ADME, organism-based; parameters: dose 2 mg/kg, route intravenous; settings: in vivo, read-out: Vdss; procedure, shortened: as §2
[21] = system: Mus musculus; assay: Antifibrotic activity in bleomycin-induced C57B1/6 mouse model assessed as reduction in lung fibrosis score at 25 to 150 mg/kg, po bid administered 2 hrs prior bleomycin induction for 13 days; type: functional; parameters: scale not given: the % may be the effect or the level left; settings: dose mg/kg 25-150; procedure, shortened: as §6
[22] = molecular target: Cytochrome P450 3A4 (Homo sapiens, UniProt P08684); assay: Inhibition of CYP3A4; type: ADME
Cytochrome P450 3A4, sequence (P08684 whole entry): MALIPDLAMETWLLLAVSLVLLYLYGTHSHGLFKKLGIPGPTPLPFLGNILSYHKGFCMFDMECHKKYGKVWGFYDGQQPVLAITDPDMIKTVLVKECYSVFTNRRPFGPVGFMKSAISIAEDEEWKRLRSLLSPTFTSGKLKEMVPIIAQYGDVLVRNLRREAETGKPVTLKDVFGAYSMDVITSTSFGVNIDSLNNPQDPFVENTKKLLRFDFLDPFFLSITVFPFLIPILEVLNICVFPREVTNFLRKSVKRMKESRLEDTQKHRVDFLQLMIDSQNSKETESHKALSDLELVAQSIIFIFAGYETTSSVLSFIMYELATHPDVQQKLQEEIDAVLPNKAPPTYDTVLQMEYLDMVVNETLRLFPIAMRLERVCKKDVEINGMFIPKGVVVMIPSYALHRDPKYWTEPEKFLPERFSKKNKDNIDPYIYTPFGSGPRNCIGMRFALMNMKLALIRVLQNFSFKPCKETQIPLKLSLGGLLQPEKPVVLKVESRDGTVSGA

[23] = system: Mus musculus; assay: Antifibrotic activity in bleomycin-induced C57B1/6 mouse model assessed as reduction in lung fibrosis score compound po bid administered 2 hrs prior bleomycin induction for 13 days; type: functional, organism-based; procedure, shortened: as §6
[24] = system: Canis familiaris; assay: AUC in dog at 10 mg/kg, po; type: ADME, organism-based, Canis lupus familiaris, Plasma; parameters: dose 10 mg/kg, route oral; settings: in vivo; procedure, shortened: as §1
[25] = Solubility in simulated intestinal fluid; type: physicochemical
[26] = Volume of distribution at steady state in cynomolgus monkey at 1 mg/kg, iv; type: ADME, organism-based, Macaca fascicularis; parameters: dose 1 mg/kg, route intravenous; settings: in vivo, read-out: Vdss; procedure, shortened: as §4
[27] = Volume of distribution at steady state in dog at 1 mg/kg, iv; type: ADME, organism-based, Canis lupus familiaris; parameters: dose 1 mg/kg, route intravenous; settings: in vivo, read-out: Vdss
[28] = Lipophilicity, log D of the compound; type: physicochemical; settings: octanol/water
[29] = Mean residence time in rat at 2 mg/kg, iv; type: ADME, organism-based; parameters: dose 2 mg/kg, route intravenous; settings: in vivo; procedure, shortened: as §2
[30] = system: Canis familiaris; assay: AUC in dog at 1 mg/kg, iv; type: ADME, organism-based, Canis lupus familiaris, Plasma; parameters: dose 1 mg/kg, route intravenous; settings: in vivo
[31] = system: Mus musculus; assay: Antifibrotic activity in bleomycin-induced C57B1/6 mouse model assessed as inhibition of monocytes in bronchoalveolar lavage at 25 to 150 mg/kg, po bid administered 2 hrs prior bleomycin induction for 13 days; type: functional, organism-based; settings: Lung; procedure, shortened: as §6
[32] = Tmax in cynomolgus monkey at 10 mg/kg, po; type: ADME, organism-based, Macaca fascicularis; parameters: dose 10 mg/kg, route oral; settings: in vivo; procedure, shortened: as §1
[33] = Clearance in dog at 1 mg/kg, iv; type: ADME, organism-based, Canis lupus familiaris; parameters: dose 1 mg/kg, route intravenous; settings: in vivo
[34] = Oral bioavailability in rat at 10 mg/kg; type: ADME, organism-based; settings: in vivo; procedure, shortened: as §1
[35] = AUC in cynomolgus monkey at 10 mg/kg, po; type: ADME, organism-based, Macaca fascicularis; parameters: dose 10 mg/kg, route oral; settings: plasma; procedure, shortened: as §1
[36] = molecular target: Cytochrome P450 2D6 (Homo sapiens, UniProt P10635); assay: Inhibition of CYP2D6; type: ADME
Cytochrome P450 2D6, sequence (P10635 whole entry): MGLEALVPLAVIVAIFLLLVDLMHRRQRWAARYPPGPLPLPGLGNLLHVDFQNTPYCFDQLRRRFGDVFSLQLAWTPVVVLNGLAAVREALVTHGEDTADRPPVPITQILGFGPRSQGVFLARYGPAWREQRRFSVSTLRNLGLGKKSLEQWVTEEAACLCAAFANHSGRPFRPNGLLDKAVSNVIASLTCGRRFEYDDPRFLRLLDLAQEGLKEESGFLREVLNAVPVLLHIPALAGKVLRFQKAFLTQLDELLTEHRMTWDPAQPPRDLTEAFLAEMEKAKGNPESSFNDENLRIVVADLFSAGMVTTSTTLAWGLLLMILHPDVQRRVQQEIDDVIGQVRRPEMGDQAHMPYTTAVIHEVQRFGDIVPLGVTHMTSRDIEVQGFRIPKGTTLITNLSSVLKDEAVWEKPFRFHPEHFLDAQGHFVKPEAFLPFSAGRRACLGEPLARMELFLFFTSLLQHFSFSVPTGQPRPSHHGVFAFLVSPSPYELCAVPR

[37] = system: Rattus norvegicus; assay: Antiinflammatory activity in CD rat assessed as inhibition of LPS-stimulated TNFalpha production at 10 mg/kg, po administered 1 hr prior LPS challenge measured after 90 mins by ELISA; type: functional; procedure, shortened: as §3
[38] = system: Rattus norvegicus; assay: Toxicity in rat assessed as histological changes at 90 mg/kg, po qd for 4 days; type: organism-based; parameters: dose 90 mg/kg, route oral; settings: in vivo, 96 h; procedure, shortened: as §5
[39] = system: Canis familiaris; assay: Oral bioavailability in dog at 10 mg/kg; type: ADME, organism-based, Canis lupus familiaris; settings: in vivo; procedure, shortened: as §1
[40] = system: Mus musculus; assay: Antifibrotic activity in bleomycin-induced C57B1/6 mouse model assessed as inhibition of lymphocytes in bronchoalveolar lavage at 25 to 150 mg/kg, po bid administered 2 hrs prior bleomycin induction for 13 days; type: functional, organism-based; settings: Lung; procedure, shortened: as §6
[41] = Tmax in dog at 10 mg/kg, po; type: ADME, organism-based, Canis lupus familiaris; parameters: dose 10 mg/kg, route oral; settings: in vivo; procedure, shortened: as §1
[42] = Oral bioavailability in cynomolgus monkey at 10 mg/kg; type: ADME, organism-based, Macaca fascicularis; settings: in vivo; procedure, shortened: as §1
[43] = Tmax in rat at 10 mg/kg, po; type: ADME, organism-based; parameters: dose 10 mg/kg, route oral; settings: in vivo; procedure, shortened: as §1
[44] = Cmax in dog at 10 mg/kg, po; type: ADME, organism-based, Canis lupus familiaris; parameters: dose 10 mg/kg, route oral; settings: in vivo; procedure, shortened: as §1
[45] = Cmax in rat at 10 mg/kg, po; type: ADME, organism-based; parameters: dose 10 mg/kg, route oral; settings: in vivo; procedure, shortened: as §1

O[C@H]1CC[C@H](Nc2ncc3nc(Nc4ccc(F)cc4F)n(C4CCCC4)c3n2)CC1 gave a bioavailability [1] of 68%, an IC50 [2] of 440 nM and an AUC [3] of 2.7 µM·h. The IC50 [4] was 560 nM, the IC50 [5] was 120 nM and the clearance [6] was 59 mL/min/kg.
With O[C@H]1CC[C@H](Nc2ncc3nc(Nc4ccc(F)cc4F)n(C4CCOCC4)c3n2)CC1 the bioavailability [1] was 70%, the IC50 [2] was 860 nM and the AUC [3] was 12 µM·h. For the same molecule, the IC50 [4] was 2700 nM, the IC50 [5] was 390 nM and the clearance [6] was 21 mL/min/kg.
Work on CC(C)Nc1ncc2nc(Nc3c(F)cc(F)cc3F)n([C@H]3CC[C@@H](C(=O)N4CCOCC4)CC3)c2n1 yielded a bioavailability [1] of 20%, an IC50 [2] of 230 nM and an IC50 [4] of 6400 nM. For the same molecule, the inhibition in vivo at 30 mg/kg [7] was 58%, the IC50 [5] was 63 nM and the clearance [6] was 26 mL/min/kg. For the same molecule, the AUC [8] was 2.4 µM·h.
Molecule O[C@H]1CC[C@H](Nc2ncc3nc(Nc4c(F)cc(F)cc4F)n([C@H]4CCOC4)c3n2)CC1 [TANZISERTIB] has an AUC [9] of 1.9 µM·h, a clearance [10] of 2.9 mL/min/kg and an MRT [11] of 7.3 h. For the same molecule, the pKa [12] was 5.47, the Cmax [13] was 11 µM and the Activity [14] was “Non-toxic”. For the same molecule, the IC50 [15] was 480 nM, the inhibition [16] was “Active” and the Activity [17] was “Non-toxic”. It also gave an AUC [18] of 13 µM·h, an MRT [19] of 10 h and a Vd [20] of 1.7 L/kg. For the same molecule, the Activity [21] was 18%, the “inhibition (INH)” value [22] was “Not Active” and the Activity [23] was “Dose-dependent effect”. For the same molecule, the bioavailability [1] was 30%, the AUC [24] was 86 µM·h and the solubility [25] was 780 µg/mL (≈ 1740 µM). For the same molecule, the Vd [26] was 1.6 L/kg, the AUC [3] was 3.1 µM·h and the Vd [27] was 1.5 L/kg. For the same molecule, the IC50 [4] was 3400 nM, the logD [28] was 1.93 and the MRT [29] was 0.7 h. For the same molecule, the AUC [30] was 11 µM·h, the inhibition [31] was “Active” and the Tmax [32] was 1.3 h. It also gave a clearance [33] of 3.4 mL/min/kg, a bioavailability [34] of 30% and an AUC [35] of 100 µM·h. For the same molecule, the “inhibition (INH)” value [36] was “Not Active”, the inhibition in vivo at 10 mg/kg [37] was 23% and the Activity [38] was “Non-toxic”. The F [39] was 27%, the inhibition [40] was “Active” and the Tmax [41] was 2.5 h. It also gave an inhibition in vivo at 30 mg/kg [7] of 77%, a bioavailability [42] of 77% and a Tmax [43] of 1.5 h. For the same molecule, the clearance [6] was 39 mL/min/kg, the Cmax [44] was 7.2 µM and the Cmax [45] was 0.7 µM.
With O[C@H]1CC[C@H](Nc2ncc3nc(Nc4c(F)cc(F)cc4F)n([C@@H]4CCOC4)c3n2)CC1 the IC50 [4] was greater than 3000 nM.
Work on CC(C)Nc1ncc2nc(Nc3c(F)cc(F)cc3F)n([C@H]3CC[C@@H](C(N)=O)CC3)c2n1 yielded a bioavailability [1] of 32%, an IC50 [2] of 200 nM and an IC50 [4] of 160 nM. For the same molecule, the inhibition in vivo at 30 mg/kg [7] was 96%, the IC50 [5] was 120 nM and the clearance [6] was 25 mL/min/kg. For the same molecule, the AUC [8] was 5 µM·h.
N[C@H]1CC[C@H](Nc2ncc3nc(Nc4ccc(F)cc4F)n(C4CCCC4)c3n2)CC1 gave a bioavailability [1] of 8%, an AUC [3] of 0.36 µM·h and a clearance [6] of 66 mL/min/kg.
With CS(=O)(=O)N[C@H]1CC[C@H](Nc2ncc3nc(Nc4ccc(F)cc4F)n(C4CCOCC4)c3n2)CC1 the IC50 [4] was 860 nM and the IC50 [5] was 880 nM.
